CHOP UPR activ: apoptotic UPR (CHOP) activation. CHO-CHOP luciferase reporter, luminescence; percent of tunicamycin response over DMSO baseline. activation, % at 10 µM. 330,000 compounds, 0.34% hits;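 active = at 10 µM dose, activation of 40% or more, normalized to positive control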;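 note: 100% = tunicamycin at 10 µg/mL and 0% = DMSO alone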
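Dosing – one dose, 10 µM in 0.5% DMSO · System – CHO-CHOP cells, stable luciferase reporter of PERK-eIF2a-CHOP signalling · Input – 500 cells/well · Control set – tunicamycin 10 µg/mL final as positive, DMSO-only wells as negative · Timing – 6 h compound treatment, 37 °C · Measure – % activation vs tunicamycin · Technique – luminescence read with Steady-Glo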
tim23-1 inh: tim23-1 yeast growth inhibition; S. cerevisiae tim23-1 growth, BacTiter-Glo luminescence, 24 h; inhibition, % at 20 µM; 330,000 compounds, 1.3% hits;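 active = growth inhibition of the mutant yeast at or above 50%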;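 note: temperature-sensitive mutant grown at 25 °C; plate controls were DMSO-treated mutant yeast for no effect and medium wells lacking yeast for full effect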
TIM10 inh: TIM10 yeast growth inhibition. 330,000 compounds, 1.4% hits. S. cerevisiae TIM10 strain growth, BacTiter-Glo luminescence, 24 h. inhibition, % at 10 µM;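 active = inhibition of 40% or more at the single tested concentration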;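 note: wild-type TIM10 isogenic control strain grown at permissive 25 °C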
tim10-1 inh: inhibits growth of tim10-1 mutant yeast. 330,000 compounds, 2.2% hits. inhibition, % at 20 µM. S. cerevisiae tim10-1 ts strain growth, BacTiter-Glo, 24 h. AID 463190;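 active = inhibition of at least 40%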;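 note: mutant grown at 25 °C; 0% = DMSO wells with yeast and 100% = wells holding no yeast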
XBP1 UPR activ: adaptive UPR (XBP1) activation; CHO-XBP1 luciferase reporter, IRE1-XBP1 UPR activation, luminescence; percent of tunicamycin response, DMSO as zero; activation, % at 20 µM; 330,000 compounds, 0.33% hits; AID 463104;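 active = versus positive control, 20 µM dose yields 30% or more activation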;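 note: 100% = tunicamycin at 10 µg/mL and 0% = DMSO only wells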
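Material: CHO-XBP1 cells stably carrying IRE1-XBP1-driven luciferase reporter | Medium: F12 with 10% serum | Compound dosing: 20 µM single concentration, DMSO 1% | Incubation: Overnight seeding at 37 °C, 6 h compound treatment at 37 °C | Detection: Steady-Glo luminescence read | Read-out basis: % activation of reporter signal versus tunicamycin and DMSO controls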
UPR XBP1 confirm: adaptive UPR (XBP1) activation, confirmed; 1,000 compounds, 63% hits; AID 485299; activation, % at 20 µM; CHO-XBP1 IRE1-XBP1 luciferase reporter, luminescence; shares compounds with XBP1 UPR activ;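 active = reporter signal at least 30% of the positive control's activation in two or more of four replicate wells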;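 note: plate controls were DMSO negative control for no effect and tunicamycin 10 µg/mL positive control for full effect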
tim10-1 confirm: tim10-1 yeast growth inhibition, confirmed. shares compounds with tim10-1 inh. S. cerevisiae tim10-1 ts strain growth, BacTiter-Glo, 24 h. inhibition, % at 20 µM. 7,400 compounds, 56% hits. AID 463213;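 active = inhibition of yeast growth at or above a set limit in either of two repeat tests at 20 µM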;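 note: tim10-1 mutant grown at permissive 25 °C to find synthetic lethal compounds; 0% = DMSO yeast wells and 100% = medium wells without yeast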
TIM10 conf: confirmation of TIM10 yeast growth inhibitors; shares compounds with TIM10 inh; S. cerevisiae tim10 strain growth, BacTiter-Glo luminescence, 24 h; inhibition, % at 10 µM; 4,600 compounds, 63% hits;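 active = inhibition of yeast growth at or above a set limit in either of two replicates at 10 µM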;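 note: this counterscreen used the strain with wild-type TIM10; 0% = yeast with DMSO and 100% = medium wells lacking yeast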
tim23-1 confirm: tim23-1 yeast growth inhibition, confirmed; S. cerevisiae tim23-1 growth, BacTiter-Glo luminescence, 24 h; AID 463218; shares compounds with tim23-1 inh; 4,400 compounds, 83% hits; inhibition, % at 20 µM;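 active = inhibition above about 39% in either of two replicate wells at 20 µM, limit read from the data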;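 note: temperature-sensitive tim23-1 mutant grown at 25 °C; 0% = DMSO wells with yeast and 100% = medium wells without yeast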
* = called active by the depositor. In the library only some 3.9% were active in any assay of this set; here they are far more common.

How did CSc1ccccc1NC(=O)Nc1cccc2ccccc12 do in these assays?
CHOP UPR activ: 3.6; tim23-1 inh: 10.2; TIM10 inh: -8.0; tim10-1 inh: 0.1; XBP1 UPR activ: -0.9

How did O=C(CSCc1cccc(Br)c1)N=Nc1c(O)[nH]c2ccccc12 do in these assays?
CHOP UPR activ: -1.3; tim23-1 inh: 53.4*; TIM10 inh: 34.5; tim10-1 inh: 45.2*; XBP1 UPR activ: 0.8; tim10-1 confirm: 20.4; tim23-1 confirm: 59.3*

Results for COc1cccc(NC(=O)CCS(=O)(=O)c2ccc(Br)cc2)c1 ?
CHOP UPR activ: -0.2; tim23-1 inh: 14.6; TIM10 inh: -1.3; tim10-1 inh: 9.7; XBP1 UPR activ: -5.6

How did O=C(CNC(=O)c1ccccc1Br)N/N=C/c1cc(Br)ccc1O do in these assays?
CHOP UPR activ: -2.5; tim23-1 inh: -4.4; TIM10 inh: -1.6; tim10-1 inh: 15.1; XBP1 UPR activ: -1.5

Results for Cc1ccc(NC(=O)CS(=O)CC(=O)Nc2ccccc2-c2ccc(C)o2)cc1 (configuration not stated) ?
CHOP UPR activ: 1.7; tim23-1 inh: 50.2*; TIM10 inh: 29.5; tim10-1 inh: 45.4*; XBP1 UPR activ: 0.3; tim10-1 confirm: 28.4*; tim23-1 confirm: 46.7*

Results for COc1ccc2nc(N(Cc3ccccc3)C(=O)CCNC(C)=O)sc2c1 ?
CHOP UPR activ: 1.0; tim23-1 inh: 15.6; TIM10 inh: -9.4; tim10-1 inh: 18.3; XBP1 UPR activ: 2.0

What do the screens show for `CCCN(CC(=O)Nc1ccccc1OC)C(=O)CCNC(=O)c1ccccc1OC`?
CHOP UPR activ: 2.5; tim23-1 inh: -1.2; TIM10 inh: -1.2; tim10-1 inh: -3.7; XBP1 UPR activ: 0.9

What do the screens show for `O=C1c2ccccc2C(Nc2ccc(Cl)cn2)N1Cc1ccccc1` (configuration not stated)?
CHOP UPR activ: 0.1; tim23-1 inh: 55.6*; TIM10 inh: 42.2*; tim10-1 inh: 43.9*; XBP1 UPR activ: -1.6; tim10-1 confirm: 28.7; TIM10 conf: 45.9*; tim23-1 confirm: 54.0*

Results for COCc1nc2ccccc2n1CCc1ccccc1 ?
CHOP UPR activ: -0.9; tim23-1 inh: 14.7; TIM10 inh: 11.6; tim10-1 inh: 18.3; XBP1 UPR activ: -3.1

How did Nc1nc(Nc2ccc(Cl)cc2)nc2ccccc12 do in these assays?
CHOP UPR activ: 24.5; tim23-1 inh: 57.9*; TIM10 inh: 68.5*; tim10-1 inh: 67.3*; XBP1 UPR activ: 32.8*; UPR XBP1 confirm: 25.1; tim10-1 confirm: 57.1*; TIM10 conf: 67.4*; tim23-1 confirm: 55.0*

How did O=C(COC(=O)c1cc(Br)ccc1O)NNC(=O)c1cccs1 do in these assays?
CHOP UPR activ: 1.2; tim23-1 inh: -4.0; TIM10 inh: 1.2; tim10-1 inh: -20.7; XBP1 UPR activ: -0.7

Results for COc1ccc(S(=O)(=O)N2CCC(C(=O)c3ccc4c(c3)OCCO4)CC2)cc1 ?
CHOP UPR activ: -1.4; tim23-1 inh: 59.1*; TIM10 inh: 59.7*; tim10-1 inh: 55.0*; XBP1 UPR activ: 0.6; tim10-1 confirm: 55.0*; TIM10 conf: 55.1*; tim23-1 confirm: 55.0*

What do the screens show for `Cc1c(O)cc2c(c1O)C(=O)CC(c1ccccc1)O2` (configuration not stated)?
CHOP UPR activ: 11.7; tim23-1 inh: 50.8*; TIM10 inh: 30.7; tim10-1 inh: 38.2; XBP1 UPR activ: 121.2*; UPR XBP1 confirm: 172.9*; tim23-1 confirm: 47.7*

What do the screens show for `O=C(COC(=O)c1cc(S(=O)(=O)N2CCCCC2)ccc1N1CCOCC1)NCCc1ccc(F)cc1`?
CHOP UPR activ: 0.3; tim23-1 inh: 12.0; TIM10 inh: 7.5; tim10-1 inh: 15.6; XBP1 UPR activ: -3.4

What do the screens show for `Cc1ccccc1OCc1n(CC(=O)OC2CC(C)CCC2C(C)C)c2ccccc2[n+]1C` (configuration not stated)?
CHOP UPR activ: 7.2; tim23-1 inh: 12.8; TIM10 inh: 2.2; tim10-1 inh: 29.3; XBP1 UPR activ: 45.1*; UPR XBP1 confirm: 22.4

How did CCCCCCCCCCOC(=O)Cn1c(COc2ccc(Cl)cc2)[n+](C)c2ccccc21 do in these assays?
CHOP UPR activ: -1.0; tim23-1 inh: 91.6*; TIM10 inh: 54.9*; tim10-1 inh: 96.6*; XBP1 UPR activ: 35.7*; UPR XBP1 confirm: 36.2*; tim10-1 confirm: 92.4*; TIM10 conf: 53.6*; tim23-1 confirm: 90.8*

What do the screens show for `O=S(=O)(/N=C(\Sc1ccc(Cl)cc1)c1ccccc1)c1ccccc1`?
CHOP UPR activ: 21.4; tim23-1 inh: 55.3*; TIM10 inh: 34.4; tim10-1 inh: 44.9*; XBP1 UPR activ: 43.5*; UPR XBP1 confirm: 2.5; tim10-1 confirm: 40.0*; tim23-1 confirm: 81.2*

How did N#C/C(=C\c1ccc(-c2cccc(C(F)(F)F)c2)o1)C(=O)Nn1cnnc1 do in these assays?
CHOP UPR activ: 0.4; tim23-1 inh: 14.1; TIM10 inh: 8.6; tim10-1 inh: 2.6; XBP1 UPR activ: 2.6

What do the screens show for `O=C1c2cccc3cccc(c23)C(=O)N1c1nccs1`?
CHOP UPR activ: -0.4; tim23-1 inh: -3.6; TIM10 inh: 5.2; tim10-1 inh: 7.8; XBP1 UPR activ: 1.8

Results for CCOC(=O)N1CCN(c2ncnc3scc(-c4ccccc4)c23)CC1 ?
CHOP UPR activ: 1.2; tim23-1 inh: 28.3; TIM10 inh: 9.0; tim10-1 inh: 32.2; XBP1 UPR activ: -0.2

Results for CCOP(=O)(OCC)/C(=N/OC(=O)c1cccc([N+](=O)[O-])c1)C(N)=O ?
CHOP UPR activ: 1.4; tim23-1 inh: -2.4; TIM10 inh: 12.6; tim10-1 inh: 16.1; XBP1 UPR activ: -0.9

How did COc1ccc(C(=O)NC2CCSc3ccccc32)cc1F (configuration not stated) do in these assays?
CHOP UPR activ: 0.7; tim23-1 inh: 11.3; TIM10 inh: -8.1; tim10-1 inh: -2.4; XBP1 UPR activ: -1.9

How did O=C(Nc1ncc(Cc2ccccc2)s1)c1cccs1 do in these assays?
CHOP UPR activ: 4.1; tim23-1 inh: 72.1*; TIM10 inh: 51.9*; tim10-1 inh: 51.1*; XBP1 UPR activ: 0.8; tim10-1 confirm: 49.8*; TIM10 conf: 60.6*; tim23-1 confirm: 51.5*

How did Cc1ccc(NC(=O)NCCN2CCCCC2)cc1C do in these assays?
CHOP UPR activ: 3.3; tim23-1 inh: -4.2; TIM10 inh: 8.8; tim10-1 inh: -14.3; XBP1 UPR activ: -0.7

How did S=C(NCCc1ccc(Cl)cc1)Nc1ccc(Cl)cc1Cl do in these assays?
CHOP UPR activ: -0.4; tim23-1 inh: 60.0*; TIM10 inh: 47.8*; tim10-1 inh: 50.3*; XBP1 UPR activ: -2.2; tim10-1 confirm: 56.2*; TIM10 conf: 43.7*; tim23-1 confirm: 65.5*

Bioassay records as filed in PubChem BioAssay.
